Screens as filed in PubChem.
Only some compounds are listed: those with a hit (about 0.83% of all), similar ones and a draw of the others.
RGS7-Gao reg: RGS7-Galphao binding modulators, primary screen, biochemical, multiplexed bead flow cytometry; actives lie on both sides; 220,000 tested, 0.35% active; binding response (% of control), % at 10 µM; Guanine nucleotide-binding protein G(o) subunit alpha (Homo sapiens), P09471; AID 1439, 2008; in the data active = binding response below about 49% or above about 150%; inconclusive = no clear call, values can overlap the other calls; inactive = in between;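 also: fluorescent Galphao held in activated GDP-AlF4 state binding bead-coupled RGS7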
RGS4-Gao reg: modulators of RGS4 binding to Galphao, primary screen, biochemical, multiplexed bead flow cytometry; binding response (% of control), % at 10 µM; 220,000 tested, 0.33% active; actives lie on both sides; in the data active = binding response below about 49% or above about 150%; inactive = in between;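 also: fluorescent Galphao activated with aluminum fluoride binding bead-coupled RGS4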
ABCB1 block: ABCB1 efflux pump inhibitors, primary screen, cell-based, multiplex, flow cytometry, ABCG2 counter-screen; CCRF-Adr cells, JC-1 efflux; inhibition, % at 6.6 µM; 190,000 tested, 0.067% active; in the data active = inhibition above about 40%;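 also: 0% = vehicle and 100% = reference inhibitor; higher value means more JC-1 retained so stronger ABCB1 efflux block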
Target sequence (P08183 whole entry, looked up): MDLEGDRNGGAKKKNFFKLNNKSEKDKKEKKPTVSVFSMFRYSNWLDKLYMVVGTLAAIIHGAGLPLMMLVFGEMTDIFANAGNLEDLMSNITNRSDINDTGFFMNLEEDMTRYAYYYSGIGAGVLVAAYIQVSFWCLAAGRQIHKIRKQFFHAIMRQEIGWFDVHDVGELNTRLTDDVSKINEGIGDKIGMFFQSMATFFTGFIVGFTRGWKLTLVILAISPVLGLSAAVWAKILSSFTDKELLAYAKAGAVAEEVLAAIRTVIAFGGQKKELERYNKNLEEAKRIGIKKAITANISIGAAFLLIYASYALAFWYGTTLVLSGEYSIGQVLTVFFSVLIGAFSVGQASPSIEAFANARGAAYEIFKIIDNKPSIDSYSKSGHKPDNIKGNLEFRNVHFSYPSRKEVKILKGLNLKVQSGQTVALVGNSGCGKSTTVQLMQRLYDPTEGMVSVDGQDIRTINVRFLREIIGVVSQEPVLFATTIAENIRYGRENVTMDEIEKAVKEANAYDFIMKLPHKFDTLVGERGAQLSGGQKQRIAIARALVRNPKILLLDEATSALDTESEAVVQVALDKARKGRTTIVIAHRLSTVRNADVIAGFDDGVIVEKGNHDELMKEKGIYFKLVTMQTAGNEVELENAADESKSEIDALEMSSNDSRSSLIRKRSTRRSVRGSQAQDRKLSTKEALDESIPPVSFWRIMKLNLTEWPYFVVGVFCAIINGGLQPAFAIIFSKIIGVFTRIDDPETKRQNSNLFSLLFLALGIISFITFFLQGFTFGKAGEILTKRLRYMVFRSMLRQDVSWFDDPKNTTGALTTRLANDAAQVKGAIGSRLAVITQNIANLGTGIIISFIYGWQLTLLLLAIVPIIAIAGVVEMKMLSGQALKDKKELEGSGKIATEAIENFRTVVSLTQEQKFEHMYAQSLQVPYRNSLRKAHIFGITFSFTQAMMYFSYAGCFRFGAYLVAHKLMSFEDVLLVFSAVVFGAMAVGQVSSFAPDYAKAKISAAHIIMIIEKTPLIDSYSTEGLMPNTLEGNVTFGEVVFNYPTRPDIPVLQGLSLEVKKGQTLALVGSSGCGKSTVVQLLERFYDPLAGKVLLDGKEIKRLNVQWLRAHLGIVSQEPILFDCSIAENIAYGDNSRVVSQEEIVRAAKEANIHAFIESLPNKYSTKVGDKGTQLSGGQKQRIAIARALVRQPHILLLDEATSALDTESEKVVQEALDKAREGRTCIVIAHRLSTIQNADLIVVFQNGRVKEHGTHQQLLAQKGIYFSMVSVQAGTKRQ
ABCG2 block: ABCG2 efflux pump inhibitors, primary screen, multiplex with ABCB1, IgMXP3 cells, flow cytometry; Broad substrate specificity ATP-binding cassette transporter ABCG2 (Homo sapiens), Q9UNQ0; JC-1 efflux; AID 1325, 2008; inhibition, % at 6.6 µM; 190,000 tested, 0.1% active;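 active = inhibition above 80%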;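 also: 0% = DMSO and 100% = nicardipine control wells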
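Test system: IgMXP3 (ABCG2) plus far-red-tagged CCRF-Adr (ABCB1) cells / Amount: 3 million cells/mL in well / Reagent: JC-1 transporter substrate / Timing: 10 min compound exposure, 25 °C / Signal: flow cytometry, 530 nm JC-1 signal / Read-out: percent efflux inhibition, scaled nicardipine 100% to DMSO 0% / Benchmarks: nicardipine as high control, DMSO as low control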
RGS16-Gao: modulators of RGS16 binding to Galphao, primary screen, biochemical, human proteins, multiplexed bead flow cytometry. bead-based flow cytometry RGS16-Galphao binding, fluorescence; actives lie on both sides. binding response (% of control), % at 10 µM. 220,000 tested, 0.38% active. Regulator of G-protein signaling 16 (Homo sapiens) + Guanine nucleotide-binding protein …;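 also: Galphao activated by GDP with aluminum fluoride before binding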
RGS8-Gao: RGS8-Galphao binding modulators, primary screen, biochemical, multiplexed bead flow cytometry; actives lie on both sides; response (percent of control binding), % at 10 µM; 220,000 tested, 0.34% active; in the data active = response below about 60% or above about 140%; inactive = in between;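 also: Galphao activated as the GDP aluminium fluoride complex binding bead-coupled RGS8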
RGS-Gao: modulators of RGS–Galpha-o binding, primary screen, biochemical, multiplexed beads, flow cytometry, RGS4/7/8/16/19. shares compounds with RGS16-Gao. multiplexed bead flow cytometry. RGS4–Galpha-o binding response, % at 10 µM. 1,600 tested, 99% active. AID 1504, 2009;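 also: fluorescently labeled Galpha-o bound to GDP with aluminium fluoride binding biotinylated RGS beads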
Avidin counter: disruption of biotin probe capture by avidin, counter-screen for RGS protein interaction modulators, biochemical, flow cytometry, bead-based. 1,700 tested, under 10 active. inhibition, % at 10 µM. streptavidin beads, fluorescein-biotin binding. AID 1783, 2009. shares compounds with RGS16-Gao;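 active = inhibition above 50%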;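 also: median green fluorescence of gated singlet beads compared with DMSO control wells; 0% = DMSO wells and 100% = complete loss of bead fluorescence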
RGS8-Gao single: RGS8-Galphao binding modulators, confirmation, biochemical, multiplexed bead flow cytometry, single concentration. shares compounds with RGS16-Gao. binding response (% of control), % at 10 µM. 1,700 tested, 3% active. AID 1836, 2009. bead-based flow cytometry RGS8-Galphao binding, fluorescence; actives lie on both sides; in the data active = binding response below about 72% or above about 130%; inactive = in between;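 also: Galphao activated as GDP AlF4 complex before binding bead RGS8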
RGS7-Gao confirm: RGS7-Galphao binding modulators, confirmation, biochemical, multiplexed bead flow cytometry, single concentration; shares compounds with RGS16-Gao; response (percent of control binding), % at 10 µM; AID 1837, 2009; bead-based flow cytometry RGS7-Galphao binding; actives lie on both sides; 1,700 tested, 7.8% active; in the data active = response below about 75% or above about 130%; inactive = in between;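 also: fluorescent Galphao activated with GDP and aluminum fluoride binding bead-coupled RGS7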
RGS16-Gao conf: modulators of RGS16-Galphao protein binding, confirmation, biochemical, single concentration, multiplexed bead flow cytometry | response (% of control binding), % at 10 µM | bead-based flow cytometry; actives lie on both sides | shares compounds with RGS16-Gao | 1,700 tested, 4% active; in the data active = response below about 74% or above about 130%; inactive = in between;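 also: Galphao activated as the GDP aluminium fluoride complex binding bead-coupled RGS16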
RGS4-Gao single: modulators of RGS4-Galphao protein binding, confirmation, biochemical, single concentration, multiplexed bead flow cytometry; shares compounds with RGS16-Gao; actives lie on both sides; binding response (% of control), % at 10 µM; 1,700 tested, 4% active; AID 1840, 2009; in the data active = binding response below about 74% or above about 130%; inactive = in between
RGS19-Gao single: regulators of RGS19-Galphao binding, confirmation, biochemical, single point, multiplexed bead flow cytometry; shares compounds with RGS16-Gao; bead-based flow cytometry RGS19-Galphao binding; actives lie on both sides; 1,700 tested, 5% active; AID 1841, 2009; response (percent of control binding), % at 10 µM; in the data active = response below about 50% or above about 160%; inactive = in between;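 also: 100% = no compound control and 0% = blank background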
The depositor's hits bear a star; i = inactive; ? = inconclusive; / = no result shown; + = active, no number; [ ] = dose if it differs, or a comment. Unless noted, no rule for the calls is given here.

SMILES | RGS7-Gao reg | RGS4-Gao reg | ABCB1 block | ABCG2 block | RGS16-Gao | RGS8-Gao | Avidin counter | RGS8-Gao single | RGS7-Gao confirm | RGS16-Gao conf | RGS4-Gao single | RGS19-Gao single | others
COc1cccc(Nc2nnc(SCN3C(=O)c4ccccc4C3=O)s2)c1 | 130 | 122 | 0 | 0 | 551 | 153*[activator] | 1 | 103 | 101 | 100 | 102 | 106 | RGS-Gao=122*
O=C1CCCC/C1=C\Nc1ccc(S(=O)(=O)Nc2cnc3ccccc3n2)cc1 | ? | 102 | / | / | 99 | 101 | / | / | / | / | / | /
CCN(CC)CCNc1ccc2nnc(CCNS(=O)(=O)c3ccc(C)cc3)n2n1 | 16* | 20* | 0 | 1 | 11* | 15* | 0 | 100 | 67* | 91 | 77 | 106
CCOC(=O)N1CCC(NC(=O)c2ccc(N3CCC4(CC3)OCCO4)c([N+](=O)[O-])c2)CC1 | 101 | 100 | 2 | 8 | 99 | 99 | / | / | / | / | / | /
CCNc1c2c3c(cccc3n(C)c1=O)C(=O)c1ccccc1-2 | 116 | 120 | 2 | 4 | 115 | 111 | / | / | / | / | / | /
O=C(c1cc2n(n1)C(C(F)(F)F)CC(c1ccco1)N2)N1CCN(c2ccccn2)CC1 (stereo not given) | / | / | 1 | 20 | / | / | -1 | 99 | 99 | 103 | 96 | 119
COc1ccc(N2CCN(C(=O)c3ccc(COc4ccc5c(C)cc(=O)oc5c4)cc3)CC2)cc1 | 158*[activator] | 180*[activator] | 3 | 12 | 100 | 99 | -1 | 102 | 98 | 102 | 100 | 95
COc1cccc(CNC(=O)C2CCN(S(=O)(=O)c3ccc4c(c3)CCC(=O)N4)CC2)c1 | 111 | 110 | -1 | -1 | 244 | 141*[activator] | 0 | 107 | 102 | 108 | 104 | 116 | RGS-Gao=110*
Cc1ccc(S(=O)(=O)C(F)(F)F)cc1NC(=O)c1cccnc1 | 108 | 108 | 0 | 22 | 181*[activator] | 122 | -2 | 101 | 100 | 100 | 103 | 98 | RGS-Gao=108*
CCc1cc2c(=O)[nH]c(COC)nc2s1 | 98 | 102 | 1 | 4 | 100 | 99 | / | / | / | / | / | /
CCC(C)(C)NC(=O)C(c1cccn1C)N(C(=O)Cn1nnc2ccccc21)c1ccccc1OC (stereo not given) | 79 | 77 | 3 | 3 | 24* | 68 | -1 | 97 | 48* | 79 | 60* | 59 | RGS-Gao=77*
Cc1cccc(-c2nc3cc(NC(=O)C4CCCO4)ccc3o2)c1 (stereo not given) | 107 | 109 | 0 | 5 | 179*[activator] | 119 | 0 | 104 | 104 | 109 | 104 | 99 | RGS-Gao=109*
CCOc1cc(-c2nc(C)c(C(C)=O)n2O)ccc1OCC(=O)Nc1ccc(F)cc1 | 158*[activator] | 110 | 0 | 7 | 114 | 103 | -1 | 93 | 90 | 92 | 101 | 77 | RGS-Gao=110*
Cc1[nH]n(-c2ccccc2)c(=S)c1C=Nc1ccc([N+](=O)[O-])cc1 | 116 | 86 | -8 | -8 | 9.8* | 74 | / | / | / | / | / | / | RGS-Gao=86*
COc1ccc(/C=C/C(=O)c2ccc(O)cc2)cc1 | 99 | 99 | -1 | 5 | 102 | 101 | / | / | / | / | / | /
O=C(OCCN1C(=O)c2ccccc2C1=O)c1cccs1 | 126 | 130 | 1 | 5 | + | 140 | / | / | / | / | / | / | RGS-Gao=130*
O=C(Nc1nnc(C2CC2)s1)c1cc(S(=O)(=O)N2CCCCC2)ccc1N1CCOCC1 | ? | 94 | / | / | 97 | 95 | / | / | / | / | / | /
COC(=O)CSc1nc2cc3c(cc2cc1C)OCO3 | 97 | 97 | 0 | 1 | 106 | 101 | / | / | / | / | / | /
Cc1cc(NC(=O)C2C3C(=O)N(Cc4ccc(Cl)cc4)C(C(=O)NCc4ccccc4)C34C=CC2(C)O4)no1 (stereo not given) | 99 | 102 | 0 | 0 | 99 | 101 | / | / | / | / | / | /
COC(=O)c1cc(-c2ccc(NC(C)=O)cc2)nc2ccccc12 | ? | 104 | 0 | 5 | 99 | 99 | / | / | / | / | / | /
Fc1ccc(-c2cc(C(F)(F)C(F)F)[nH]n2)cc1 | ? | 168*[activator] | / | / | 164 | 111 | 2 | 104 | 106 | 106 | 107 | 97
CCOC(=O)c1ccc[n+](CC(=O)c2ccccc2)c1 | 113 | 115 | 0 | 3 | 14 | 54* | 0 | 100 | 100 | 102 | 99 | 99 | RGS-Gao=115*
C/C(=N\NC(=O)c1c(Cl)c(C)nn1C)c1cccc(NC(=O)COc2ccc(Cl)cc2)c1 | 98 | 103 | 0 | 1 | 104 | 99 | / | / | / | / | / | /
O=C1[C@H]2[C@H](ON3CCCC[C@H]23)C(=O)N1c1ccc(Cl)cc1 | 100 | 104 | 0 | -1 | 105 | 101 | / | / | / | / | / | /
CCn1c(SCC(=O)Nc2nnc(C)s2)nnc1-c1ccncc1 | / | / | 0 | 2 | / | / | -1 | 100 | 96 | 96 | 99 | 91
Cc1ccc(OCc2nnc(SC(C)C(=O)O)n2Cc2ccccc2)cc1 (stereo not given) | 101 | 103 | 0 | 1 | 112 | 101 | / | / | / | / | / | /
CCOC(=O)c1cccc(NC(=O)Cn2c(CC(=O)NC)nc3ccccc32)c1 | 116 | 172*[activator] | 1 | 4 | 191*[activator] | 122 | -2 | 102 | 109 | 105 | 105 | 117
CCOC(=O)Cn1c(C(=O)OCC)cc2sccc21 | 108 | 104 | 0 | 2 | 174 | 112 | / | / | / | / | / | /
